According to ChEMBL document CHEMBL4689842, “EUbOPEN Chemogenomics Library wave 1” (2021):
“And” between values parts separate entries of the source, which are not always exact repeats. Equal entries are not always repeated.

Tested on: Fibroblast
Experiment: Multiplex assay against human fibroblast
Type: toxicity, cell-based
In short: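 Live cells carried four stains from seeding: Hoechst33342, BioTracker Green Microtubule Cytoskeleton Dye, MitoTracker Red and Annexin V Alexa Fluor 680. They were imaged on a CQ1 microscope at 37°C and 5% CO2 after compound addition. Using CellPathfinder machine-learning gating, cells were split into Hoechst high-intensity objects or normal cells, normal cells into healthy, pyknosed or fragmented nuclei, and pyknosed cells into mitotic or apoptotic; tubulin, mitochondrial-mass and membrane-permeability phenotypes are per cents of healthy-nucleus cells.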

[1] = 12 h, 1 µM, compound concentration 1 uM, replicate 1
[2] = 12 h, 1 µM, compound concentration 1 uM, replicate 2
[3] = 12 h, 10 µM, compound concentration 10 uM, replicate 1
[4] = 12 h, 10 µM, compound concentration 10 uM, replicate 2
[5] = 24 h, 1 µM, compound concentration 1 uM, replicate 1
[6] = 24 h, 1 µM, compound concentration 1 uM, replicate 2
[7] = 24 h, 10 µM, compound concentration 10 uM, replicate 1
[8] = 24 h, 10 µM, compound concentration 10 uM, replicate 2
[9] = 48 h, 10 µM, compound concentration 10 uM, replicate 1
[10] = 48 h, 10 µM, compound concentration 10 uM, replicate 2
[11] = 48 h, 1 µM, compound concentration 1 uM, replicate 1
[12] = 48 h, 1 µM, compound concentration 1 uM, replicate 2

## CCN(CC)CCCCNc1ncc2cc(-c3cc(OC)cc(OC)c3)c(NC(=O)NC(C)(C)C)nc2n1 [PD-173074]
[1]
  Population Apoptotic (%): 61%
  Population Fragmented Nuclei (%): 20%
  Population Hoechst High Intensity Objects (%): 70%
  Population Membrane Permeable-Phenotype (%): 2%
  Population Mitotic Cells (%): 38%
  Population Normal (%): 29%
  Population Pyknosed Nuclei (%): 63%
  Population Tubulin-Different-Phenotype (%): 8%
  Total Cell Count: 749
[2]
  Population Apoptotic (%): 67%
  Population Fragmented Nuclei (%): 46%
  Population Healthy Nuclei (%): 15%
  Population Hoechst High Intensity Objects (%): 72%
  Population Membrane Permeable-Phenotype (%): 13%
  Population Mitochondria Different-Phenotype (%): 0%
  Population Mitotic Cells (%): 32%
  Population Normal (%): 27%
  Population Pyknosed Nuclei (%): 38%
  Population Tubulin-Different-Phenotype (%): 0%
  Total Cell Count: 352
[3]
  Population Apoptotic (%): 60%
  Population Fragmented Nuclei (%): 44%
  Population Healthy Nuclei (%): 34%
  Population Hoechst High Intensity Objects (%): 57%
  Population Membrane Permeable-Phenotype (%): 0%
  Population Mitotic Cells (%): 39%
  Population Normal (%): 42%
  Population Pyknosed Nuclei (%): 20%
  Population Tubulin-Different-Phenotype (%): 6%
  Total Cell Count: 786
[4]
  Population Apoptotic (%): 66%
  Population Fragmented Nuclei (%): 54%
  Population Healthy Nuclei (%): 32%
  Population Hoechst High Intensity Objects (%): 61%
  Population Membrane Permeable-Phenotype (%): 16%
  Population Mitochondria Different-Phenotype (%): 4%
  Population Mitotic Cells (%): 33%
  Population Normal (%): 38%
  Population Pyknosed Nuclei (%): 12%
  Population Tubulin-Different-Phenotype (%): 8%
  Total Cell Count: 189
[5]
  Population Apoptotic (%): 59%
  Population Fragmented Nuclei (%): 32%
  Population Healthy Nuclei (%): 13%
  Population Hoechst High Intensity Objects (%): 74%
  Population Membrane Permeable-Phenotype (%): 0%
  Population Mitotic Cells (%): 40%
  Population Normal (%): 25%
  Population Pyknosed Nuclei (%): 53%
  Population Tubulin-Different-Phenotype (%): 9%
  Total Cell Count: 594
[6]
  Population Apoptotic (%): 62%
  Population Fragmented Nuclei (%): 44%
  Population Healthy Nuclei (%): 12%
  Population Hoechst High Intensity Objects (%): 72%
  Population Membrane Permeable-Phenotype (%): 16%
  Population Mitochondria Different-Phenotype (%): 0%
  Population Mitotic Cells (%): 37%
  Population Normal (%): 27%
  Population Pyknosed Nuclei (%): 43%
  Population Tubulin-Different-Phenotype (%): 0%
  Total Cell Count: 339
[7]
  Population Apoptotic (%): 51%
  Population Fragmented Nuclei (%): 42%
  Population Healthy Nuclei (%): 39%
  Population Membrane Permeable-Phenotype (%): 2%
  Population Mitochondria Different-Phenotype (%): 0%
  Population Mitotic Cells (%): 48%
  Population Pyknosed Nuclei (%): 18%
  Population Tubulin-Different-Phenotype (%): 5%
  Total Cell Count: 734
[8]
  Population Apoptotic (%): 60%
  Population Fragmented Nuclei (%): 58%
  Population Healthy Nuclei (%): 28%
  Population Hoechst High Intensity Objects (%): 58%
  Population Membrane Permeable-Phenotype (%): 28%
  Population Mitochondria Different-Phenotype (%): 14%
  Population Mitotic Cells (%): 40%
  Population Normal (%): 41%
  Population Pyknosed Nuclei (%): 13%
  Population Tubulin-Different-Phenotype (%): 19%
  Total Cell Count: 177

## CNCc1ccccc1-c1csc([C@H](C)Nc2nc(C)nc3cc(OC)c(OC)cc23)c1 [BAY-294]
[3]
  Population Apoptotic (%): 43% and 56% and 82%
  Population Fragmented Nuclei (%): 26% and 31% and 27%
  Population Membrane Permeable-Phenotype (%): 18% and 34% and 33%
  Population Normal (%): 70% and 93% and 84%
  Population Pyknosed Nuclei (%): 25% and 52% and 62%
  Population Tubulin-Different-Phenotype (%): 34% and 69% and 83%
[4]
  Population Apoptotic (%): 78% and 55% and 57%
  Population Fragmented Nuclei (%): 54% and 37% and 46%
  Population Hoechst High Intensity Objects (%): 27% and 35% and 55%
  Population Mitotic Cells (%): 21% and 45% and 42%
  Population Normal (%): 72% and 64% and 44%
  Population Pyknosed Nuclei (%): 31% and 19% and 30%
  Population Tubulin-Different-Phenotype (%): 77% and 56% and 100%
[7]
  Population Apoptotic (%): 54% and 89%
  Population Fragmented Nuclei (%): 17% and 38% and 29%
  Population Hoechst High Intensity Objects (%): 41% and 14% and 31%
  Population Normal (%): 58% and 85% and 68%
  Population Pyknosed Nuclei (%): 32% and 54% and 49%
  Population Tubulin-Different-Phenotype (%): 31% and 43% and 83%
[8]
  Population Apoptotic (%): 31% and 93% and 78%
  Population Fragmented Nuclei (%): 33% and 60% and 52%
  Population Hoechst High Intensity Objects (%): 37% and 38% and 54%
  Population Normal (%): 62% and 61% and 45%
  Population Pyknosed Nuclei (%): 29% and 33% and 27%
[9]
  Population Apoptotic (%): 75%
  Population Fragmented Nuclei (%): 40%
  Population Healthy Nuclei (%): 44%
  Population Hoechst High Intensity Objects (%): 35%
  Population Membrane Permeable-Phenotype (%): 43%
  Population Mitochondria Different-Phenotype (%): 52%
  Population Mitotic Cells (%): 25%
  Population Normal (%): 64%
  Population Pyknosed Nuclei (%): 15%
  Population Tubulin-Different-Phenotype (%): 65%
[10]
  Population Apoptotic (%): 100%
  Population Fragmented Nuclei (%): 84%
  Population Healthy Nuclei (%): 8%
  Population Hoechst High Intensity Objects (%): 31%
  Population Membrane Permeable-Phenotype (%): 0%
  Population Mitochondria Different-Phenotype (%): 100%
  Population Mitotic Cells (%): 0%
  Population Normal (%): 68%
  Population Pyknosed Nuclei (%): 7%
  Population Tubulin-Different-Phenotype (%): 0%

## CN(C)C(=O)/C(C#N)=C/c1ccc(-c2nc3cnc4[nH]ccc4c3n2C2CCCCC2)o1
[1]
  Population Apoptotic (%): 67%
  Population Fragmented Nuclei (%): 27%
  Population Healthy Nuclei (%): 43%
  Population Hoechst High Intensity Objects (%): 19%
  Population Membrane Permeable-Phenotype (%): 26%
  Population Mitochondria Different-Phenotype (%): 17%
  Population Mitotic Cells (%): 32%
  Population Normal (%): 80%
  Population Pyknosed Nuclei (%): 29%
  Population Tubulin-Different-Phenotype (%): 36%
  Total Cell Count: 131
[2]
  Population Apoptotic (%): 57%
  Population Fragmented Nuclei (%): 4%
  Population Healthy Nuclei (%): 87%
  Population Hoechst High Intensity Objects (%): 2%
  Population Membrane Permeable-Phenotype (%): 2%
  Population Mitochondria Different-Phenotype (%): 6%
  Population Mitotic Cells (%): 42%
  Population Normal (%): 97%
  Population Pyknosed Nuclei (%): 7%
  Population Tubulin-Different-Phenotype (%): 24%
  Total Cell Count: 75
[3]
  Population Apoptotic (%): 51%
  Population Fragmented Nuclei (%): 28%
  Population Healthy Nuclei (%): 38%
  Population Hoechst High Intensity Objects (%): 61%
  Population Membrane Permeable-Phenotype (%): 22%
  Population Mitochondria Different-Phenotype (%): 11%
  Population Mitotic Cells (%): 48%
  Population Normal (%): 38%
  Population Pyknosed Nuclei (%): 32%
  Population Tubulin-Different-Phenotype (%): 65%
  Total Cell Count: 515
[4]
  Population Apoptotic (%): 18%
  Population Fragmented Nuclei (%): 20%
  Population Healthy Nuclei (%): 62%
  Population Hoechst High Intensity Objects (%): 54%
  Population Membrane Permeable-Phenotype (%): 13%
  Population Mitochondria Different-Phenotype (%): 63%
  Population Mitotic Cells (%): 81%
  Population Normal (%): 45%
  Population Pyknosed Nuclei (%): 17%
  Population Tubulin-Different-Phenotype (%): 70%
  Total Cell Count: 91
[5]
  Population Apoptotic (%): 43%
  Population Fragmented Nuclei (%): 34%
  Population Healthy Nuclei (%): 46%
  Population Hoechst High Intensity Objects (%): 14%
  Population Membrane Permeable-Phenotype (%): 33%
  Population Mitochondria Different-Phenotype (%): 5%
  Population Mitotic Cells (%): 56%
  Population Normal (%): 85%
  Population Pyknosed Nuclei (%): 19%
  Population Tubulin-Different-Phenotype (%): 41%
  Total Cell Count: 141
[6]
  Population Apoptotic (%): 54%
  Population Fragmented Nuclei (%): 5%
  Population Healthy Nuclei (%): 84%
  Population Hoechst High Intensity Objects (%): 4%
  Population Membrane Permeable-Phenotype (%): 2%
  Population Mitochondria Different-Phenotype (%): 10%
  Population Mitotic Cells (%): 45%
  Population Normal (%): 95%
  Population Pyknosed Nuclei (%): 9%
  Population Tubulin-Different-Phenotype (%): 36%
  Total Cell Count: 81
[7]
  Population Apoptotic (%): 35%
  Population Fragmented Nuclei (%): 27%
  Population Healthy Nuclei (%): 25%
  Population Hoechst High Intensity Objects (%): 61%
  Population Membrane Permeable-Phenotype (%): 28%
  Population Mitochondria Different-Phenotype (%): 18%
  Population Mitotic Cells (%): 64%
  Population Normal (%): 38%
  Population Pyknosed Nuclei (%): 47%
  Population Tubulin-Different-Phenotype (%): 64%
  Total Cell Count: 606
[8]
  Population Apoptotic (%): 44%
  Population Fragmented Nuclei (%): 28%
  Population Healthy Nuclei (%): 53%
  Population Hoechst High Intensity Objects (%): 54%
  Population Membrane Permeable-Phenotype (%): 12%
  Population Mitochondria Different-Phenotype (%): 49%
  Population Mitotic Cells (%): 55%
  Population Normal (%): 45%
  Population Pyknosed Nuclei (%): 17%
  Population Tubulin-Different-Phenotype (%): 45%
  Total Cell Count: 125
[11]
  Population Apoptotic (%): 52%
  Population Fragmented Nuclei (%): 33%
  Population Healthy Nuclei (%): 37%
  Population Hoechst High Intensity Objects (%): 15%
  Population Membrane Permeable-Phenotype (%): 24%
  Population Mitochondria Different-Phenotype (%): 8%
  Population Mitotic Cells (%): 47%
  Population Normal (%): 84%
  Population Pyknosed Nuclei (%): 29%
  Population Tubulin-Different-Phenotype (%): 46%
  Total Cell Count: 143
[12]
  Population Apoptotic (%): 100%
  Population Fragmented Nuclei (%): 24%
  Population Healthy Nuclei (%): 72%
  Population Hoechst High Intensity Objects (%): 10%
  Population Membrane Permeable-Phenotype (%): 14%
  Population Mitochondria Different-Phenotype (%): 5%
  Population Mitotic Cells (%): 0%
  Population Normal (%): 89%
  Population Pyknosed Nuclei (%): 2%
  Population Tubulin-Different-Phenotype (%): 24%
  Total Cell Count: 119
[9]
  Population Apoptotic (%): 37%
  Population Fragmented Nuclei (%): 28%
  Population Healthy Nuclei (%): 28%
  Population Hoechst High Intensity Objects (%): 62%
  Population Membrane Permeable-Phenotype (%): 30%
  Population Mitochondria Different-Phenotype (%): 11%
  Population Mitotic Cells (%): 62%
  Population Normal (%): 37%
  Population Pyknosed Nuclei (%): 42%
  Population Tubulin-Different-Phenotype (%): 57%
  Total Cell Count: 650
[10]
  Population Apoptotic (%): 57%
  Population Fragmented Nuclei (%): 31%
  Population Healthy Nuclei (%): 57%
  Population Hoechst High Intensity Objects (%): 43%
  Population Membrane Permeable-Phenotype (%): 9%
  Population Mitochondria Different-Phenotype (%): 9%
  Population Mitotic Cells (%): 42%
  Population Normal (%): 56%
  Population Pyknosed Nuclei (%): 11%
  Population Tubulin-Different-Phenotype (%): 62%
  Total Cell Count: 307
